Bioassay records from PubChem BioAssay.
TCR CD3 inh – inhibitors of human TCR-CD3 interaction; TAMRA-labeled TCR probe fluorescence, biochemical; inhibition, % at 9.4 µM; actives 0.37% (n = 360,000);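 also: recombinant mutant TCR 2C K166C tagged with TAMRA read by polarization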
SIAE inh – blocks human sialic acid acetylesterase. SIAE FP-Rh probe binding, fluorescence polarization. inhibition, % at 9.66 µM. actives 0.69% (n = 370,000);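 active = inhibition above a cutoff: mean of compounds within the control limits plus 3 SD of those, cut at about 17% in these data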
PRMT1 FP inh – PRMT1 (human) inhibition, primary screen | AID 652257 | actives 1.3% (n = 370,000) | recombinant PRMT1, activity-based probe fluorescence polarization | Q99873 | inhibition, % at 2.79 µM;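 active = inhibition above about 21% made by adding two undisclosed values, limit read from the data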
ABHD4 inh – ABHD4 (mouse) inhibition, primary FP screen | inhibition, % at 8.92 µM | actives 0.54% (n = 370,000) | purified mABHD4, FP-Rh probe fluorescence polarization;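 active = inhibition exceeding the mean over every tested compound plus 3 SD, cut at about 30% in these data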
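Test system: mABHD4 protein; Read-out basis: % inhibition; Incubation: 45 min + 60 min at 25 °C; Repeats: single replicate; Technique: fluorescence polarization with parallel and perpendicular emission, 525/598 nm; Compound: 8.92 µM, single dose; Benchmarks: full inhibition S159A mutant plus DMSO, zero as sample-well median.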
HTRA1 inhibitor – blocks human HTRA1 serine peptidase | Q92743 | recombinant HTRA1, FP-rhodamine activity-based probe, fluorescence polarization | inhibition, % at 5.96 µM | actives 0.5% (n = 340,000); in the data active = inhibition above about 36%
Target sequence (Q92743 whole entry, looked up): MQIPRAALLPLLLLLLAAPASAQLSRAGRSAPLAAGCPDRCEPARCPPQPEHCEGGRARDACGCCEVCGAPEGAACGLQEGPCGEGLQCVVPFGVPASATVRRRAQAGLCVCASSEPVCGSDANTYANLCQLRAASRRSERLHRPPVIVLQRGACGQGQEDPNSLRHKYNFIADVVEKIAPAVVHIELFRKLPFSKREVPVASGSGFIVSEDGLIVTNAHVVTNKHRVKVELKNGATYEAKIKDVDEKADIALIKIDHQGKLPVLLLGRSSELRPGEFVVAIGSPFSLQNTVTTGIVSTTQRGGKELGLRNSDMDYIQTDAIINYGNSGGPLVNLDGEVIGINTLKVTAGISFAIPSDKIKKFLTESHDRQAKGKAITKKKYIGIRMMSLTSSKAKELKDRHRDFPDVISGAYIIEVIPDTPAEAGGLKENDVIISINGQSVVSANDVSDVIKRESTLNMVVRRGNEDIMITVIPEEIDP
HTRA1 inh conf – confirmation of human HTRA1 inhibitors; recombinant HTRA1, FP-rhodamine activity-based probe, fluorescence polarization; actives 66% (n = 1,600); inhibition, % at 5.96 µM; shares compounds with HTRA1 inhibitor;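 active = mean inhibition over three repeats above a set limit taken from the earlier primary screen, cut at about 37% in these data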;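 also: inhibitors block probe binding so polarization drops and inhibition rises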
BSA TAMRA ctr – counter-screen for TCR-CD3 interaction inhibitors: BSA probe | shares compounds with TCR CD3 inh | TAMRA-labeled BSA probe fluorescence counterscreen | inhibition, % at 9.4 µM | actives 10% (n = 1,200) | AID 652035; in the data active = inhibition above about 23%
TCR-CD3 conf – TCR-CD3 interaction inhibition, confirmation; TAMRA-labeled TCR probe fluorescence binding assay; inhibition, % at 9.4 µM; AID 652036; actives 48% (n = 1,200); shares compounds with TCR CD3 inh
PRMT1 inh conf – PRMT1 (human) inhibition, FP confirmation | inhibition, % at 2.79 µM | recombinant His-PRMT1, activity-based probe fluorescence polarization | AID 687036 | actives 42% (n = 3,300) | shares compounds with PRMT1 FP inh;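 active = mean inhibition across replicates above the hit cutoff derived for the earlier primary screen, cut at about 22% in these data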
Large screens that a line does not name were inactive (follow-up assays come after a bar, where shown). In the library only some 2.6% were active in any assay of this set; here they are far more common. Rule as the data show it, unless noted: active = inhibition above about 19%; inactive = the rest.

CCCCOc1[nH]c2nc(-c3ccco3)n(Cc3ccco3)c(=N)c2c1C#N	PRMT1 FP inh 35, ABHD4 inh 45, HTRA1 inhibitor 42 | HTRA1 inh conf inactive | PRMT1 inh conf 32
O=C1CN(C(=O)CSc2nc3ccccc3n2CCc2ccccc2)c2ccccc2N1	none
CN(C)c1cccc(/C=C2\CC3(OC(=O)c4cccc(F)c4)CCCN2C3)c1 (stereo not given)	none (no result: TCR CD3 inh, HTRA1 inhibitor)
CC(C)Oc1ccc(S(=O)(=O)N2CCCCCC2)c2ccccc12	none (no result: TCR CD3 inh, HTRA1 inhibitor)
COC(=O)[C@]12C[C@H](CC(=O)N3CCCCC3)C(=O)N(Cc3ccco3)C1=C[C@H](COCc1ccccc1)O[C@@H]2C	none (no result: TCR CD3 inh, HTRA1 inhibitor)
Cc1nc2cc(-c3ccsc3-n3c(C)ccc3C)[nH]n2c(=O)c1Cl	PRMT1 FP inh 25, HTRA1 inhibitor 38 | HTRA1 inh conf inactive | PRMT1 inh conf inactive
CCOC(=O)CSc1nc2c(sc(=S)n2-c2ccccc2)c(=O)n1-c1ccc(OC)cc1OC	none
CCOc1ccc(-n2c(SCC(=O)Nc3ccccc3-c3ccccc3)nnc2-c2ccccc2)cc1	none (no result: TCR CD3 inh, HTRA1 inhibitor)
COc1cccc(/C=C2\SC(=S)N(CCC(=O)NNC(=O)c3ccccc3OC)C2=O)c1	TCR CD3 inh 41, HTRA1 inhibitor 39 | HTRA1 inh conf inactive | BSA TAMRA ctr inactive | TCR-CD3 conf 22
O=C(NC1CC1)c1c(O)c2ccccc2[nH]c1=O	none
Cc1ccc(C(=O)CSc2cc(C)[nH]c(=O)n2)cc1	none
O=C(O)c1cccc2cccc(-c3c4ccc(=O)c(O)c-4oc4c(O)c(O)ccc34)c12	TCR CD3 inh 66, SIAE inh 36, PRMT1 FP inh 32, ABHD4 inh 48, HTRA1 inhibitor 50 | HTRA1 inh conf 50 | BSA TAMRA ctr inactive | TCR-CD3 conf 68
CCOC(=O)Nc1ccc(NCc2ccc(F)cc2)nc1N	PRMT1 FP inh 64, HTRA1 inhibitor 60 | HTRA1 inh conf inactive | PRMT1 inh conf inactive
COc1cccc(NS(=O)(=O)c2ccc3c(c2)C2C=CCC2C(c2ccc(C(=O)O)cc2)N3)c1 (stereo not given)	PRMT1 FP inh 42, HTRA1 inhibitor 49 | HTRA1 inh conf inactive | PRMT1 inh conf 30
O=S(=O)(O)c1cc(O)c(N=Nc2ccc(O)cc2O)c2ccccc12	TCR CD3 inh 150, PRMT1 FP inh 44, HTRA1 inhibitor 78 | HTRA1 inh conf 54 | BSA TAMRA ctr 171 | TCR-CD3 conf 130 | PRMT1 inh conf 43
Cc1ccccc1N(C)C(=O)C1CCCN1S(=O)(=O)c1cccc2cccnc12 (stereo not given)	none (no result: TCR CD3 inh, HTRA1 inhibitor)
Cc1cc2ccccc2n1CCNC(=O)c1ccc(Br)o1	PRMT1 FP inh 27, HTRA1 inhibitor 57 | HTRA1 inh conf inactive | PRMT1 inh conf inactive
COc1ccc(NC(=O)CSc2ncnc3scc(-c4ccc(C)cc4)c23)cc1OC	none (no result: TCR CD3 inh, HTRA1 inhibitor)
CC(C)(C)c1ccc(O)c(O)c1	PRMT1 FP inh 26, HTRA1 inhibitor 38 | HTRA1 inh conf 60 | PRMT1 inh conf inactive
O=C(C1=C(O)C(=O)N(c2nc3ccc(Cl)cc3s2)C1c1ccco1)c1ccco1 (stereo not given)	PRMT1 FP inh 36, HTRA1 inhibitor 39 | HTRA1 inh conf inactive | PRMT1 inh conf inactive
Nc1ccc2ncccc2c1	none
O=[N+]([O-])c1ccc(Sc2cccc[n+]2[O-])c2nonc12	PRMT1 FP inh 88, HTRA1 inhibitor 81 | HTRA1 inh conf 101 | PRMT1 inh conf 91
CC(=O)N1CCN(c2cc(C)nc3nc(C)nn23)CC1	none (no result: TCR CD3 inh, HTRA1 inhibitor)
COc1ccc(Cc2c(-c3ccccc3)nc3ccc(Cl)cn23)c(C)c1	none (no result: HTRA1 inhibitor)
CCOC(=O)c1c(C)oc2c(CC(=O)c3ccccc3)c(Cl)c(O)c(O)c12	PRMT1 FP inh 27, HTRA1 inhibitor 46 | HTRA1 inh conf inactive | PRMT1 inh conf inactive
